According to ChEMBL document CHEMBL2417369, “Synthesis and evaluation of heteroaryl substituted diazaspirocycles as scaffolds to probe the ATP-binding site of protein kinases” (Bioorg Med Chem, 2013):

Columns and labels:
[1] = target: Tyrosine-protein kinase HCK (Homo sapiens) (UniProt P08631); assay: Inhibition of HCK (unknown origin) at 30 uM by microfluidic mobility shift assay relative to control
Procedure, shortened: (§1)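 Single-point screen at 30 µM test compound across a 24-kinase panel in a microfluidic assay format. ATP was set near each enzyme's Km,[ATP]. […] The pan-AGC inhibitor H-89 served as an internal control on every assay plate.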

[2] = target: T1, Cytoplasmic tyrosine-protein kinase BMX (Homo sapiens) (UniProt P51813); assay: Inhibition of BMX (unknown origin) at 30 uM by microfluidic mobility shift assay relative to control; procedure, shortened: as §1
T1 sequence (whole entry): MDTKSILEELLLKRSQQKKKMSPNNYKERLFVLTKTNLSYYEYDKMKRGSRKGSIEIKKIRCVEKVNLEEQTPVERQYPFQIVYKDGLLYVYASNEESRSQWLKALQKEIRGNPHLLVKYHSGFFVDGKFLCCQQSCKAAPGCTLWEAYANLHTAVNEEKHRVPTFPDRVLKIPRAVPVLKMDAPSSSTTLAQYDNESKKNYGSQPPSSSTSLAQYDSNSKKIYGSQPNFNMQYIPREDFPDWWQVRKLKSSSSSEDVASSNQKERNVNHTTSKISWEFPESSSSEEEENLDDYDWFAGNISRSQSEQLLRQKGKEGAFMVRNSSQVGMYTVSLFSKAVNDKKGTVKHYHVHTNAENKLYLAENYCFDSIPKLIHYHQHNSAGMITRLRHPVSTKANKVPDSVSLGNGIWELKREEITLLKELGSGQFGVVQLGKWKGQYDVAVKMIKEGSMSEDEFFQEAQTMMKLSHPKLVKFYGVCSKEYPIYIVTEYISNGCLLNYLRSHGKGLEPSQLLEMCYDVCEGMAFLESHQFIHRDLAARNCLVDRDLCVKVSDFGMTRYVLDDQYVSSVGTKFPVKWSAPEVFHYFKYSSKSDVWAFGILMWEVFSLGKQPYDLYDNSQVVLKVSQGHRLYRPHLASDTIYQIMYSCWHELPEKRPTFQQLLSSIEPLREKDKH

[3] = target: Tyrosine-protein kinase ABL2 (Homo sapiens) (UniProt P42684); assay: Inhibition of ARG (unknown origin) at 30 uM by microfluidic mobility shift assay relative to control; procedure, shortened: as §1
[4] = target: Protein kinase C delta type (Homo sapiens) (UniProt Q05655); assay: Inhibition of PKCdelta (unknown origin) at 30 uM by microfluidic mobility shift assay relative to control; procedure, shortened: as §1
[5] = target: T2, Protein kinase C epsilon type (Homo sapiens) (UniProt Q02156); assay: Inhibition of PKCepsilon (unknown origin) at 30 uM by microfluidic mobility shift assay relative to control
T2 sequence (whole entry): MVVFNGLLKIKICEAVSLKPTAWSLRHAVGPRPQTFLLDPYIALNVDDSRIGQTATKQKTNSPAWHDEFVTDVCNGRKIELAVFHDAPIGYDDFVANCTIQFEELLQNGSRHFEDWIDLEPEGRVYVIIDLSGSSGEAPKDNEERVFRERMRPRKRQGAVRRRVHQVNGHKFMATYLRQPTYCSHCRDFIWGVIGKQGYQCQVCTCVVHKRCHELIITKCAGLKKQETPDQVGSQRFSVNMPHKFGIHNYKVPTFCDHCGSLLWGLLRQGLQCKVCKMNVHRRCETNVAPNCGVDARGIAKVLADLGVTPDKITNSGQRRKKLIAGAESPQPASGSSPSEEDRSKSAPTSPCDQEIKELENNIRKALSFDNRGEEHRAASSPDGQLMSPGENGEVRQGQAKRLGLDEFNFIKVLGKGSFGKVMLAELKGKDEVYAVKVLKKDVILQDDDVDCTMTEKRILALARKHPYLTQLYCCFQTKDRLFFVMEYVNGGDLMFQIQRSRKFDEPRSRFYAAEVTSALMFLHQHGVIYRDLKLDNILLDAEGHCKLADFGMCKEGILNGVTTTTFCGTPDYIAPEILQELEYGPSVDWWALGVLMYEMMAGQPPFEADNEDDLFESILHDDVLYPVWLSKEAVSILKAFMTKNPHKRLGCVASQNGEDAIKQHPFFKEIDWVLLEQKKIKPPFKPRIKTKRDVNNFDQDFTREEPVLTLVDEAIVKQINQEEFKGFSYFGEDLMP
Procedure, shortened: (§2)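 Single-point screen against a 24-kinase panel in a commercial microfluidic assay format. Compounds were tested at 30 µM, with ATP at approximately the Km,[ATP] of each enzyme. H-89 was included on each assay plate as an internal control.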

[6] = target: Ribosomal protein S6 kinase alpha-2 (Homo sapiens) (UniProt Q15349); assay: Inhibition of RSK3 (unknown origin) at 30 uM by microfluidic mobility shift assay relative to control; procedure, shortened: as §2
[7] = target: Serine/threonine-protein kinase PAK 2 (Homo sapiens) (UniProt Q13177); assay: Inhibition of PAK2 (unknown origin) at 30 uM by microfluidic mobility shift assay relative to control; procedure, shortened: as §1
[8] = target: T3, Aurora kinase A (Homo sapiens, UniProt O14965); assay: Inhibition of AURA (unknown origin) by microfluidic mobility shift assay
T3 sequence (O14965 whole entry): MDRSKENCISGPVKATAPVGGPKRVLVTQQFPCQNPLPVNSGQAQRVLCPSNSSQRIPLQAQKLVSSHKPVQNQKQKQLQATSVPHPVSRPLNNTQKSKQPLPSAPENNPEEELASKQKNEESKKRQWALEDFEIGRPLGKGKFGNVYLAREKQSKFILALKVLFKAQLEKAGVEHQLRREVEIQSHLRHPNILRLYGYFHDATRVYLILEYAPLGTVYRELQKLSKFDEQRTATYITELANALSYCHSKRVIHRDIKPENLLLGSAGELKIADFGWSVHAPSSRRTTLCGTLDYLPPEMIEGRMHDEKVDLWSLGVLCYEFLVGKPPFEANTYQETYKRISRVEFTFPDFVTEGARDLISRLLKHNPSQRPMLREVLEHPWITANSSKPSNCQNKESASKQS

Serine/threonine-protein kinase PAK 2 (Homo sapiens), sequence (Q13177 whole entry): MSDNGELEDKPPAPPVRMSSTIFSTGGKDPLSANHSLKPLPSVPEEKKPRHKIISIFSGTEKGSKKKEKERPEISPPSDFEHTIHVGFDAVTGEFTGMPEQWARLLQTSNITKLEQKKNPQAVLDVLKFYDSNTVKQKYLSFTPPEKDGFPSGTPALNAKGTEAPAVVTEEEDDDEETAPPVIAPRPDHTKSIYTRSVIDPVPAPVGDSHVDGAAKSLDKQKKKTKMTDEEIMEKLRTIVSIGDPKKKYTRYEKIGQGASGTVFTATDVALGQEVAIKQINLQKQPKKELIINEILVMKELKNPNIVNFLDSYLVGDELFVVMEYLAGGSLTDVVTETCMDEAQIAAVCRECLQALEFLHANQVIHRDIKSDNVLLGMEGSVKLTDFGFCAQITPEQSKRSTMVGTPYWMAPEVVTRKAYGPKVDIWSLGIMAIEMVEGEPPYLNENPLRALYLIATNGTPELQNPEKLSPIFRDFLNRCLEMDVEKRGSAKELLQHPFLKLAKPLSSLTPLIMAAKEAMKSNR
Protein kinase C delta type (Homo sapiens), sequence (Q05655 whole entry, looked up): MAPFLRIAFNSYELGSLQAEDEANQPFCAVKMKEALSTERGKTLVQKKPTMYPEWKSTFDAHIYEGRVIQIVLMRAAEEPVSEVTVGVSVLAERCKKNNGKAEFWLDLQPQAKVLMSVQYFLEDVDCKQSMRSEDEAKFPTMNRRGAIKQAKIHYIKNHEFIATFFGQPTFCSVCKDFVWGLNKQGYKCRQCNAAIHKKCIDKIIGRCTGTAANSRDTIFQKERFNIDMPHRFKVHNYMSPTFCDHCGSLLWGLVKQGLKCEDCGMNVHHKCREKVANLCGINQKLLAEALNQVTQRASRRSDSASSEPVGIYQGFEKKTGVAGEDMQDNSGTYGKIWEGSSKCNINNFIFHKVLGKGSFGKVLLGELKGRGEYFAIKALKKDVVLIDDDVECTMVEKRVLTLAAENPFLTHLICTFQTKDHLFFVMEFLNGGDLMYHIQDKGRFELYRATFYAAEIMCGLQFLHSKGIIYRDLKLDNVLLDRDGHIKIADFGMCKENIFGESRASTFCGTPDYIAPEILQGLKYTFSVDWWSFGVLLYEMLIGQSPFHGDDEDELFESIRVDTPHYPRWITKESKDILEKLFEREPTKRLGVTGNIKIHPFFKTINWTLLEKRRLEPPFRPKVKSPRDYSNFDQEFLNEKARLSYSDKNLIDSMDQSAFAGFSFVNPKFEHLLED
Tyrosine-protein kinase HCK (Homo sapiens), sequence (P08631 2-526 limits assumed): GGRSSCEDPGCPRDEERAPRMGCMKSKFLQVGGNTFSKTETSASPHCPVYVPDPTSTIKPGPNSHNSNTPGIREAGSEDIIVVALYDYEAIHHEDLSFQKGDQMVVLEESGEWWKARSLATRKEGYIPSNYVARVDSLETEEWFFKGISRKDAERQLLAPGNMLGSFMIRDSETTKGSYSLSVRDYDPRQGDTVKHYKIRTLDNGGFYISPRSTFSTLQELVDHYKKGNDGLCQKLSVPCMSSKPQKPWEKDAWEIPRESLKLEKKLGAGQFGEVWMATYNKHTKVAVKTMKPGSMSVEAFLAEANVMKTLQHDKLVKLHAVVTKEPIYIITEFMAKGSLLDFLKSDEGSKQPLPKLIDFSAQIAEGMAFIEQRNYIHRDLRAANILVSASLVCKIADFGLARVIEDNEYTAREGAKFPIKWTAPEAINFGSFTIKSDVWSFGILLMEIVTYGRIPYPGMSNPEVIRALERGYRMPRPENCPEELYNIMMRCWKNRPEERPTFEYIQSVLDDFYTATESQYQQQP
Ribosomal protein S6 kinase alpha-2 (Homo sapiens), sequence (Q15349 whole entry): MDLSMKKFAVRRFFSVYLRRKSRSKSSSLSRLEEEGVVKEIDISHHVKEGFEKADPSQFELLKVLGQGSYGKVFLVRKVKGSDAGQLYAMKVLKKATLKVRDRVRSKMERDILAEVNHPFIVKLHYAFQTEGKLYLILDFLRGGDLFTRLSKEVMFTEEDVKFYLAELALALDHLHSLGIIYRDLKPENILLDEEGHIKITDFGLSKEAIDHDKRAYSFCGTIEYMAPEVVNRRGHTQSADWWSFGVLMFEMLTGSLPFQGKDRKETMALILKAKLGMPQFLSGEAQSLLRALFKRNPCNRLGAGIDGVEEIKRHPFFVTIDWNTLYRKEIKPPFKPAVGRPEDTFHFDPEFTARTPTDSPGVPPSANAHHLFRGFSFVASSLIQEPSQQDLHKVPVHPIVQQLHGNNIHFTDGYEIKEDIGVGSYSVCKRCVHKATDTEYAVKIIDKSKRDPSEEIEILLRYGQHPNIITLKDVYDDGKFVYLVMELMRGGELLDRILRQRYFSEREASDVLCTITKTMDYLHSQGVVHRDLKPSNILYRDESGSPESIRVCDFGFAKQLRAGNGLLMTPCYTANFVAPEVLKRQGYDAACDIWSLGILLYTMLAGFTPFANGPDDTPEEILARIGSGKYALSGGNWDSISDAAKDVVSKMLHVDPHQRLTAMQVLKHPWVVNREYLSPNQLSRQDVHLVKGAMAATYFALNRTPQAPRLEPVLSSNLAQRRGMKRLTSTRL
Tyrosine-protein kinase ABL2 (Homo sapiens), sequence (P42684 whole entry): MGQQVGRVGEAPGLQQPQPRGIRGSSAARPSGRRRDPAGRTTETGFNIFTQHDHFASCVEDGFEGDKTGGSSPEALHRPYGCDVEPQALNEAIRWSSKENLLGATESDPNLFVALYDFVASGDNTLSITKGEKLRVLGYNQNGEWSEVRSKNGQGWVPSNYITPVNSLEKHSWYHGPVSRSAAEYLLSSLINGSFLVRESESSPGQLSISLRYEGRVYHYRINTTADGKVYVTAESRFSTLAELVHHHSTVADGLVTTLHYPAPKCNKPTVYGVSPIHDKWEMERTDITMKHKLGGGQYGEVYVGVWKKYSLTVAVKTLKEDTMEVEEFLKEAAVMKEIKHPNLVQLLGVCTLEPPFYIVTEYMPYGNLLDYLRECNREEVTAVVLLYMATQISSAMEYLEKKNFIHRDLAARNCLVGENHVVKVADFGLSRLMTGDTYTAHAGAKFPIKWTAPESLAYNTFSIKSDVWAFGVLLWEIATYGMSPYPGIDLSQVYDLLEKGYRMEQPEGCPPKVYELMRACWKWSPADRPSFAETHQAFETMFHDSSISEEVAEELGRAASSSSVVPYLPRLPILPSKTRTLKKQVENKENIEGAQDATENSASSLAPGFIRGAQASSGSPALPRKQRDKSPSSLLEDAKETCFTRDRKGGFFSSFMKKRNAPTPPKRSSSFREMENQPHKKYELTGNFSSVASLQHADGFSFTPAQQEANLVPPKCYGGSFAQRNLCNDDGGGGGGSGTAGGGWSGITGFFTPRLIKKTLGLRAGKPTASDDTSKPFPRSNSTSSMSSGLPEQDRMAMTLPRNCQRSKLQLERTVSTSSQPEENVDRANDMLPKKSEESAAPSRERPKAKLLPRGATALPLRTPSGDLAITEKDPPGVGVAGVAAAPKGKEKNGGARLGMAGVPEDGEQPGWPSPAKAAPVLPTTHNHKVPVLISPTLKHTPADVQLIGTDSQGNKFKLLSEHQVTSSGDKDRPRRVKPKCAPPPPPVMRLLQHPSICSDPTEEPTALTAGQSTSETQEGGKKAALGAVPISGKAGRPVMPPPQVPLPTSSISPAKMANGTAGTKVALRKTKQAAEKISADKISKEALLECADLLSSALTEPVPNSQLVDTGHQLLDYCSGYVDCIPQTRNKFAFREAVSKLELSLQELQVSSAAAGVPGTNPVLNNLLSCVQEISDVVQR

inhibition [1] | inhibition [2] | inhibition [3] | inhibition [4] | inhibition [5] | inhibition [6] | inhibition [7] | SMILES | IC50 [8]
22% | 8% | 13% | 75% | 64% | 91% | 19% | c1ccc(CC2CCNC3(CCN(c4ncnc5[nH]cnc45)CC3)C2)cc1 (racemic) | –
41% | 0% | 23% | 79% | 66% | 81% | 20% | c1ccc(C2CCNC3(CCN(c4ncnc5[nH]cnc45)CC3)C2)cc1 (racemic) | –
15% | 12% | 18% | 27% | 24% | 57% | 13% | c1ccc(CC2CCC3(CCN(c4ncnc5[nH]cnc45)CC3)NC2)cc1 (racemic) | –

The next lines start with the compound.

SMILES | inhibition [1] | inhibition [2] | inhibition [3] | inhibition [4] | inhibition [5] | inhibition [6] | inhibition [7] | IC50 [8]
O=C(O)C1CCC2(CCN(c3ncnc4[nH]cnc34)CC2)NC1 (racemic) | – | – | – | – | – | – | – | 6.1 µM
c1nc(N2CCC3(CCCCN3)CC2)c2nc[nH]c2n1 | – | – | – | – | – | – | – | 7.8 µM
c1nc(N2CCC3(CCCNC3)CC2)c2nc[nH]c2n1 | – | – | – | – | – | – | – | 9.8 µM
